Activity calls are given as the source filed them. No cut-off for these calls is given here.
Tests used:
Assay type in all cases: functional
[1] = test system: Staphylococcus aureus; assay: Antibacterial activity against methicillin-resistant Staphylococcus aureus ATCC 43300 assessed as inhibition of bacterial growth after 18 hrs by CLSI protocol based broth microdilution assay
Method in brief: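 Broth microdilution MIC of carbazole alone vs MRSA ATCC 43300, tested up to 200 μM.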

[2] = test system: Staphylococcus aureus; assay: Antibacterial activity against methicillin-resistant Staphylococcus aureus COL assessed as inhibition of bacterial growth after 18 hrs in presence of oxacillin by CLSI protocol based broth microdilution assay
[3] = test system: Staphylococcus aureus; assay: Antibacterial activity against methicillin-resistant Staphylococcus aureus USA100 assessed as inhibition of bacterial growth after 18 hrs in presence of oxacillin by CLSI protocol based broth microdilution assay
[4] = test system: Staphylococcus aureus; assay: Antibacterial activity against methicillin-resistant Staphylococcus aureus USA300 assessed as inhibition of bacterial growth after 18 hrs in presence of oxacillin by CLSI protocol based broth microdilution assay
[5] = test system: Staphylococcus aureus; assay: Potentiation of oxacillin induced antibacterial activity against methicillin-resistant Staphylococcus aureus COL assessed as oxacillin MIC at 50 uM after 18 hrs by CLSI protocol based broth microdilution assay
[6] = test system: Staphylococcus aureus; assay: Potentiation of oxacillin induced antibacterial activity against methicillin-resistant Staphylococcus aureus ATCC 43300 assessed as oxacillin MIC at 25 uM after 18 hrs by CLSI protocol based broth microdilution assay
[7] = test system: Staphylococcus aureus; assay: Potentiation of oxacillin induced antibacterial activity against methicillin-resistant Staphylococcus aureus USA300 assessed as fold change in oxacillin MIC at 50 uM after 18 hrs by CLSI protocol based broth microdilution assay
[8] = test system: Staphylococcus aureus; assay: Potentiation of oxacillin induced antibacterial activity against methicillin-resistant Staphylococcus aureus USA100 assessed as oxacillin MIC at 50 uM after 18 hrs by CLSI protocol based broth microdilution assay
[9] = test system: Staphylococcus aureus; assay: Potentiation of oxacillin induced antibacterial activity against methicillin-resistant Staphylococcus aureus COL assessed as fold change in oxacillin MIC at 50 uM after 18 hrs by CLSI protocol based broth microdilution assay
[10] = test system: Staphylococcus aureus; assay: Potentiation of oxacillin induced antibacterial activity against methicillin-resistant Staphylococcus aureus USA 100 assessed as fold change in oxacillin MIC at 50 uM after 18 hrs by CLSI protocol based broth microdilution assay
[11] = test system: Staphylococcus aureus; assay: Potentiation of oxacillin induced antibacterial activity against methicillin-resistant Staphylococcus aureus USA300 assessed as oxacillin MIC at 50 uM after 18 hrs by CLSI protocol based broth microdilution assay
[12] = test system: Staphylococcus aureus; assay: Upregulation of mecA gene expression in methicillin-resistant Staphylococcus aureus USA100 by RT-PCR method
[13] = test system: Staphylococcus aureus; assay: Upregulation of mecA gene expression in methicillin-resistant Staphylococcus aureus USA300 by RT-PCR method
[14] = test system: Staphylococcus aureus; assay: Antibacterial activity against methicillin-resistant Staphylococcus aureus USA300 harboring stk1 deletion mutant co-transfected with a plasmid bearing stk1 assessed as inhibition of bacterial growth after 18 hrs in presence of oxacillin by CLSI protocol based broth microdilution assay
Method in brief: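 USA300 Δstk1 strain carrying induced stk1 (Δ/+stk1). […] Fold change in MIC taken relative to oxacillin alone.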

[15] = test system: Staphylococcus aureus; assay: Upregulation of blaZ gene expression in methicillin-resistant Staphylococcus aureus USA100 by RT-PCR method
[16] = test system: Staphylococcus aureus; assay: Antibacterial activity against methicillin-resistant Staphylococcus aureus USA300 harboring stk1 deletion mutant assessed as inhibition of bacterial growth after 18 hrs in presence of oxacillin by CLSI protocol based broth microdilution assay
Method in brief: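 USA300 Δstk1 mutant. Oxacillin MIC (µg mL⁻¹) was read with each carbazole held at a fixed 25 or 50 µM, and compared with oxacillin alone in the same strain. Fold change in MIC was taken as alone over cotreated. The parent USA300 and the stk1-complemented (Δ/+stk1) strains were run alongside.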

[17] = test system: Staphylococcus aureus; assay: Upregulation of mecA gene expression in methicillin-resistant Staphylococcus aureus ATCC 43300 by RT-PCR method
[18] = test system: Staphylococcus aureus; assay: Upregulation of blaZ gene expression in methicillin-resistant Staphylococcus aureus ATCC 43300 by RT-PCR method
[19] = test system: Staphylococcus aureus; assay: Upregulation of mecA gene expression in methicillin-resistant Staphylococcus aureus COL by RT-PCR method
[20] = test system: Staphylococcus aureus; assay: Potentiation of oxacillin induced antibacterial activity against methicillin-resistant Staphylococcus aureus ATCC 43300 assessed as fold change in oxacillin MIC at 50 uM after 18 hrs by CLSI protocol based broth microdilution assay
[21] = test system: Staphylococcus aureus; assay: Potentiation of oxacillin induced antibacterial activity against methicillin-resistant Staphylococcus aureus ATCC 43300 assessed as oxacillin MIC at 50 uM after 18 hrs by CLSI protocol based broth microdilution assay
[22] = test system: Staphylococcus aureus; assay: Potentiation of oxacillin induced antibacterial activity against methicillin-resistant Staphylococcus aureus USA100 assessed as oxacillin MIC at 10 uM after 18 hrs by CLSI protocol based broth microdilution assay
[23] = test system: Staphylococcus aureus; assay: Potentiation of oxacillin induced antibacterial activity against methicillin-resistant Staphylococcus aureus USA300 assessed as oxacillin MIC at 10 uM after 18 hrs by CLSI protocol based broth microdilution assay
[24] = test system: Staphylococcus aureus; assay: Potentiation of oxacillin induced antibacterial activity against methicillin-resistant Staphylococcus aureus USA300 assessed as fold change in oxacillin MIC at 10 uM after 18 hrs by CLSI protocol based broth microdilution assay
[25] = test system: Staphylococcus aureus; assay: Potentiation of oxacillin induced antibacterial activity against methicillin-resistant Staphylococcus aureus ATCC 43300 assessed as fold change in oxacillin MIC at 10 uM after 18 hrs by CLSI protocol based broth microdilution assay
[26] = test system: Staphylococcus aureus; assay: Potentiation of oxacillin induced antibacterial activity against methicillin-resistant Staphylococcus aureus ATCC 43300 assessed as oxacillin MIC at 10 uM after 18 hrs by CLSI protocol based broth microdilution assay
[27] = test system: Staphylococcus aureus; assay: Potentiation of oxacillin induced antibacterial activity against methicillin-resistant Staphylococcus aureus COL assessed as oxacillin MIC at 10 uM after 18 hrs by CLSI protocol based broth microdilution assay
[28] = test system: Staphylococcus aureus; assay: Potentiation of oxacillin induced antibacterial activity against methicillin-resistant Staphylococcus aureus COL assessed as fold change in oxacillin MIC at 10 uM after 18 hrs by CLSI protocol based broth microdilution assay
[29] = test system: Staphylococcus aureus; assay: Potentiation of oxacillin induced antibacterial activity against methicillin-resistant Staphylococcus aureus USA100 assessed as fold change in oxacillin MIC at 10 uM after 18 hrs by CLSI protocol based broth microdilution assay

| Compound | MIC [1] | MIC [2] [µg/mL] | MIC [3] [µg/mL] | MIC [4] [µg/mL] | MIC [5] [µg/mL] | fold change (FC) [7] | MIC [8] [µg/mL] | fold change (FC) [9] | fold change (FC) [10] | MIC [11] [µg/mL] | fold change (FC) [20] | MIC [21] [µg/mL] | further results |
| --- | --- | --- | --- | --- | --- | --- | --- | --- | --- | --- | --- | --- | --- |
| CC(C)(O/N=C(\C(=O)N[C@@H]1C(=O)N2C(C(=O)[O-])=C(C[n+]3ccccc3)CS[C@H]12)c1csc(N)n1)C(=O)O [CEFTAZIDIME] | 128 µg/mL | 1020 | 1020 | 512 | – | – | – | – | – | – | – | – | – |
| CC(C(=O)O)c1ccc2c(c1)[nH]c1ccc(Cl)cc12 (centres undefined) [CARPROFEN] | 100 µM | – | – | – | 512 | 1 | 256 | 1 | 1 | 16 | – | – | MIC [6]: 32 µg/mL |
| Cc1onc(-c2ccccc2)c1C(=O)N[C@@H]1C(=O)N2[C@@H]1SC(C)(C)[C@@H]2C(=O)O [OXACILLIN] | 32 µg/mL | 512 | 256 | 32 | – | – | – | – | – | – | – | – | Activity [12]: Active; Activity [13]: Active; MIC [14]: 4 µg/mL; Activity [15]: Active; MIC [16]: 0.25 µg/mL; Activity [17]: Active; Activity [18]: Active; Activity [19]: Active |
| Ic1ccc2[nH]c3ccccc3c2c1 | > 200 µM | – | – | – | 512 | 2 | 128 | 1 | 2 | 16 | 2 | 16 | – |
| Oc1cccc2[nH]c3ccccc3c12 | > 200 µM | – | – | – | 512 | 1 | 256 | 1 | 1 | 32 | 1 | 32 | – |
| Brc1ccc2c(c1)[nH]c1ccccc12 | > 200 µM | – | – | – | 512 | 1 | 128 | 1 | 2 | 32 | 2 | 16 | – |
| Clc1ccc2[nH]c3ccc(Cl)cc3c2c1 | 50 µM | – | – | – | – | – | – | – | – | – | – | – | MIC [22]: 256 µg/mL; MIC [23]: 16 µg/mL; fold change (FC) [24]: 2; fold change (FC) [25]: 1; MIC [26]: 16 µg/mL; MIC [27]: 128 µg/mL; fold change (FC) [28]: 4; fold change (FC) [29]: 1 |
| COc1cccc(OC)c1C(=O)N[C@@H]1C(=O)N2[C@@H]1SC(C)(C)[C@@H]2C(=O)O [METHICILLIN] | 4 µg/mL | 1020 | 512 | 32 | – | – | – | – | – | – | – | – | – |
